Measured values as given in ChEMBL document CHEMBL3853270, “Influence of Birch Bark Triterpenes on Keratinocytes and Fibroblasts from Diabetic and Nondiabetic Donors” (2016).
Calls of active or inactive are those of the source. No cut-off for these calls is given here.

Legend:
Assay type in all cases: functional
Fibroblast [1] = assay: Effect on transcription factor related gene expression in diabetic adult human primary fibroblasts assessed as JUN mRNA levels at 1.96 uM after 6 hrs by qPCR analysis
Fibroblast [2] = assay: Effect on chemokines related gene expression in non-diabetic adult human primary fibroblasts assessed as CCL2 mRNA levels at 9.81 uM after 6 hrs by qPCR analysis
Fibroblast [3] = assay: Effect on antioxidant related gene expression in diabetic adult human primary fibroblasts assessed as NFE2L2 mRNA levels at 9.81 uM after 6 hrs by qPCR analysis
Fibroblast [4] = assay: Effect on growth factor related gene expression in non-diabetic young human primary fibroblasts assessed as GDF15 mRNA levels at 1.96 uM after 6 hrs by qPCR analysis
Summary of the method: (§1)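 Primary human dermal fibroblasts (young or adult nondiabetic, adult diabetic donor) were treated for 6 h against a 0.1% DMSO solvent control. RNA from 320 000 cells per sample was measured by Fluidigm Biomark high-throughput qPCR. Values are fold change relative to solvent control, from four independent experiments, with SD. One-way ANOVA with Bonferroni post-test was applied.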

Keratinocyte [5] = assay: Effect on pro-inflammatory related gene expression in non-diabetic young human primary keratinocytes assessed as TNF mRNA levels at 1.96 uM after 6 hrs by qPCR analysis
Keratinocyte [6] = assay: Effect on antiinflammatory related gene expression in diabetic adult human primary keratinocytes assessed as NFKBIA mRNA levels at 9.81 uM after 6 hrs by qPCR analysis
Summary of the method: (§2)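 Primary keratinocytes from nondiabetic young and adult and diabetic adult donors; 400 000 cells per sample, 6 h exposure at 1.96 or 9.81 μM. RNA extracted and read on a high-throughput qPCR chip. Results are fold change versus 0.1% DMSO solvent control from 5−7 independent experiments over two donors per group, SD, one-way ANOVA with Bonferroni post-test.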

Fibroblast [7] = assay: Effect on MMP1 mRNA expression levels in diabetic adult human primary fibroblasts at 9.81 uM after 6 hrs by qPCR analysis
Summary of the method: (§3)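 Primary dermal fibroblasts from one nondiabetic young, one nondiabetic adult and one diabetic adult donor; 320 000 cells per sample, 6 h at 1.96 or 9.81 μM. RNA measured on a high-throughput qPCR chip. Fold change versus 0.1% DMSO control, four independent experiments, SD, one-way ANOVA with Bonferroni post-test.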

Keratinocyte [8] = assay: Effect on AQP3 mRNA expression levels in non-diabetic adult human primary keratinocytes at 9.81 uM after 6 hrs by qPCR analysis; summary of the method: as §2
Fibroblast [9] = assay: Effect on antioxidant related gene expression in non-diabetic young human primary fibroblasts assessed as SOD2 mRNA levels at 9.81 uM after 6 hrs by qPCR analysis
[10] = Effect on wound healing activity in diabetic adult human primary keratinocytes assessed as upregulation of MIF protein levels at 1.96 uM after 24 hrs by bead-based suspension array analysis; conditions: Keratinocyte
Fibroblast [11] = assay: Effect on pro-inflammatory related gene expression in diabetic adult human primary fibroblasts assessed as IL1R1 mRNA levels at 1.96 uM after 6 hrs by qPCR analysis; summary of the method: as §1
[12] = Effect on wound healing activity in non-diabetic adult human primary keratinocytes assessed as upregulation of soluble E-selectin protein levels at 1.96 uM after 24 hrs by bead-based suspension array analysis; conditions: Keratinocyte
Fibroblast [13] = assay: Effect on growth factor related gene expression in diabetic adult human primary fibroblasts assessed as VEGFA mRNA levels at 9.81 uM after 6 hrs by qPCR analysis; summary of the method: as §1
Keratinocyte [14] = assay: Effect on pro-inflammatory related gene expression in non-diabetic adult human primary keratinocytes assessed as PTGS2 mRNA levels at 1.96 uM after 6 hrs by qPCR analysis
Fibroblast [15] = assay: Effect on pro-inflammatory related gene expression in non-diabetic young human primary fibroblasts assessed as IL6 mRNA levels at 9.81 uM after 6 hrs by qPCR analysis
Keratinocyte [16] = assay: Effect on pro-inflammatory related gene expression in non-diabetic young human primary keratinocytes assessed as IL6 mRNA levels at 9.81 uM after 6 hrs by qPCR analysis
Keratinocyte [17] = assay: Effect on cellular connection related gene expression in non-diabetic young human primary keratinocytes assessed as CLDN4 mRNA levels at 1.96 uM after 6 hrs by qPCR analysis
Fibroblast [18] = assay: Effect on antiinflammatory related gene expression in non-diabetic adult human primary fibroblasts assessed as SOCS3 mRNA levels at 1.96 uM after 6 hrs by qPCR analysis; summary of the method: as §3
Keratinocyte [19] = assay: Effect on AQP3 mRNA expression levels in non-diabetic young human primary keratinocytes at 9.81 uM after 6 hrs by qPCR analysis; summary of the method: as §2
Fibroblast [20] = assay: Effect on chemokines related gene expression in non-diabetic adult human primary fibroblasts assessed as CCL2 mRNA levels at 1.96 uM after 6 hrs by qPCR analysis
Keratinocyte [21] = assay: Effect on chemokines related gene expression in non-diabetic young human primary keratinocytes assessed as IL8 mRNA levels at 9.81 uM after 6 hrs by qPCR analysis
Summary of the method: (§4)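 Primary human keratinocytes (nondiabetic young or adult, diabetic adult donors) were exposed to compound for 6 h, with 0.1% DMSO as solvent control. Total RNA came from 400 000 cells per sample and was assayed on a Fluidigm Biomark high-throughput qPCR chip. Results are fold change vs solvent control, from 2−4 independent experiments on two donors per group, with SD. Groups were compared by one-way ANOVA with Bonferroni post-test.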

Fibroblast [22] = assay: Effect on pro-inflammatory related gene expression in non-diabetic young human primary fibroblasts assessed as IL1R1 mRNA levels at 1.96 uM after 6 hrs by qPCR analysis
Keratinocyte [23] = assay: Effect on MMP1 mRNA expression levels in diabetic adult human primary keratinocytes at 9.81 uM after 6 hrs by qPCR analysis; summary of the method: as §2
Keratinocyte [24] = assay: Effect on pro-inflammatory related gene expression in non-diabetic adult human primary keratinocytes assessed as IL1B mRNA levels at 9.81 uM after 6 hrs by qPCR analysis
Keratinocyte [25] = assay: Effect on AQP3 mRNA expression levels in diabetic adult human primary keratinocytes at 1.96 uM after 6 hrs by qPCR analysis; summary of the method: as §2
Fibroblast [26] = assay: Effect on MMP1 mRNA expression levels in non-diabetic adult human primary fibroblasts at 9.81 uM after 6 hrs by qPCR analysis; summary of the method: as §3
Keratinocyte [27] = assay: Effect on transcription factor related gene expression in non-diabetic adult human primary keratinocytes assessed as JUN mRNA levels at 1.96 uM after 6 hrs by qPCR analysis
Fibroblast [28] = assay: Effect on adhesion molecules related gene expression in non-diabetic adult human primary fibroblasts assessed as VCAM1 mRNA levels at 1.96 uM after 6 hrs by qPCR analysis
Summary of the method: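 Dermal fibroblasts from nondiabetic adult and diabetic adult donors, exposed for 6 h at 1.96 or 9.81 μM. ICAM-1 and VCAM-1 mRNA measured by standard qRT-PCR, n = 3. Fold change versus 0.1% DMSO control, SD, one-way ANOVA with Bonferroni post-test.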

Fibroblast [29] = assay: Effect on chemokines related gene expression in diabetic adult human primary fibroblasts assessed as IL8 mRNA levels at 1.96 uM after 6 hrs by qPCR analysis
Keratinocyte [30] = assay: Effect on growth factor related gene expression in non-diabetic young human primary keratinocytes assessed as PDGFB mRNA levels at 1.96 uM after 6 hrs by qPCR analysis; summary of the method: as §4

C=C(C)[C@@H]1CC[C@]2(CO)CC[C@]3(C)[C@H](CC[C@@H]4[C@@]5(C)CC[C@H](O)C(C)(C)[C@@H]5CC[C@]43C)[C@@H]12 [BETULIN]
fold change (FC) (Fibroblast [1]): 1.3
fold change (FC) (Fibroblast [2]): 197
fold change (FC) (Fibroblast [3]): 1.5
fold change (FC) (Fibroblast [4]): 3.7
fold change (FC) (Keratinocyte [5]): 4.5
fold change (FC) (Keratinocyte [6]): 2
fold change (FC) (Fibroblast [7]): 0.6
fold change (FC) (Keratinocyte [8]): 0.8
fold change (FC) (Fibroblast [9]): 2.2
Activity [10]: Active
fold change (FC) (Fibroblast [11]): 1.7
Activity [12]: Active
fold change (FC) (Fibroblast [13]): 2
fold change (FC) (Keratinocyte [14]): 1
fold change (FC) (Fibroblast [15]): 55
fold change (FC) (Keratinocyte [16]): 6
fold change (FC) (Keratinocyte [17]): 1.5
fold change (FC) (Fibroblast [18]): 24.4
fold change (FC) (Keratinocyte [19]): 1.1
fold change (FC) (Fibroblast [20]): 171
fold change (FC) (Keratinocyte [21]): 21.8
fold change (FC) (Fibroblast [22]): 3.7
fold change (FC) (Keratinocyte [23]): 1.8
fold change (FC) (Keratinocyte [24]): 0.9
fold change (FC) (Keratinocyte [25]): 0.8
fold change (FC) (Fibroblast [26]): 2.3
fold change (FC) (Keratinocyte [27]): 1.3
fold change (FC) (Fibroblast [28]): 63
fold change (FC) (Fibroblast [29]): 10.8
fold change (FC) (Keratinocyte [30]): 1.2
